# Active and inactive are the calls of the source. The calls are words filed in the database; no cut-off is given here.
# Molecular target: T1, Isocitrate dehydrogenase [NADP] cytoplasmic (Homo sapiens, UniProt O75874)
# Assay: Inhibition of wild type IDH1 using DL-isocitrate as substrate by resazurin-based fluorimetric analysis relative to control
# Conditions: not given
# T1 sequence (O75874 whole entry): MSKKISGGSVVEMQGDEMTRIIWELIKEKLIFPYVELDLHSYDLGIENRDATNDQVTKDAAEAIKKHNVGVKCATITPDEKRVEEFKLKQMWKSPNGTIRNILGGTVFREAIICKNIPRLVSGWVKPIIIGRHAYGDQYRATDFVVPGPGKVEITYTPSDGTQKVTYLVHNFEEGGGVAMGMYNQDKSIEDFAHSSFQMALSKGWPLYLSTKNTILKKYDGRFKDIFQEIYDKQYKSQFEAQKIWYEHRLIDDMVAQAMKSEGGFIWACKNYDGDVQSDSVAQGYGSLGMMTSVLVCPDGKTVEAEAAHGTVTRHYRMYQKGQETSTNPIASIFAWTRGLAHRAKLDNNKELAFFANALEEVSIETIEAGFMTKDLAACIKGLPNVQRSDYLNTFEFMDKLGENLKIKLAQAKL
row,Imax [%],Structure (SMILES)
1,32,Cc1ccccc1C(C(=O)NC1CCCC1)N(C(=O)Cc1cccs1)c1cccc(F)c1 (stereo not given)
2,22,Cc1ccccc1C(C(=O)NC1CCCCC1)N(C(=O)Cc1cccs1)c1cccc(F)c1 (racemic)
3,32,Cc1ccccc1C(C(=O)NC1CCCCC1)N(C(=O)Cc1cscn1)c1cccc(F)c1 (racemic)
4,34,Cc1ccccc1C(C(=O)NC1CCCCC1)N(C(=O)Cc1ccncc1)c1cccc(F)c1 (racemic)
5,39,Cc1ccccc1C(C(=O)NC1CCCCC1)N(C(=O)Cc1c[nH]c2ccccc12)c1cccc(F)c1 (racemic)

# Molecular target: T1, Isocitrate dehydrogenase [NADP] cytoplasmic
# Assay: Inhibition of wild type IDH1 using DL-isocitrate as substrate by resazurin-based fluorimetric analysis
# Conditions: not given
row,IC50 [µM],Structure (SMILES)
1,7.7,Cc1ccccc1C(C(=O)NC1CCCC1)N(C(=O)Cc1cccs1)c1cccc(F)c1 (stereo not given)
2,> 100,Cc1ccccc1C(C(=O)NC1CCCCC1)N(C(=O)Cn1c(C)nc2ccccc21)c1cccc(F)c1 (racemic)
3,> 100,Cc1ccccc1C(C(=O)NC1CCCCC1)N(C(=O)Cn1ccc2ccccc21)c1cccc(F)c1 (racemic)
4,2.9,Cc1ccccc1C(C(=O)NC1CCCCC1)N(C(=O)Cc1cccs1)c1cccc(F)c1 (racemic)
5,19.7,Cc1ccccc1C(C(=O)NC1CCCCC1)N(C(=O)Cc1cscn1)c1cccc(F)c1 (racemic)
6,19.3,Cc1ccccc1C(C(=O)NC1CCCCC1)N(C(=O)Cc1ccncc1)c1cccc(F)c1 (racemic)
7,6.3,Cc1ccccc1C(C(=O)NC1CCCCC1)N(C(=O)Cc1c[nH]c2ccccc12)c1cccc(F)c1 (racemic)

row,Structure (SMILES),IC50 [µM]
1,Cc1ccccc1C(C(=O)NC1CCCCC1)N(C(=O)Cn1ccnc1C)c1cccc(F)c1 (racemic),> 100

# Molecular target: T2, Isocitrate dehydrogenase [NADP] cytoplasmic (Homo sapiens, UniProt O75874, R132C)
# T2 sequence (O75874 2-414 R132C limits assumed): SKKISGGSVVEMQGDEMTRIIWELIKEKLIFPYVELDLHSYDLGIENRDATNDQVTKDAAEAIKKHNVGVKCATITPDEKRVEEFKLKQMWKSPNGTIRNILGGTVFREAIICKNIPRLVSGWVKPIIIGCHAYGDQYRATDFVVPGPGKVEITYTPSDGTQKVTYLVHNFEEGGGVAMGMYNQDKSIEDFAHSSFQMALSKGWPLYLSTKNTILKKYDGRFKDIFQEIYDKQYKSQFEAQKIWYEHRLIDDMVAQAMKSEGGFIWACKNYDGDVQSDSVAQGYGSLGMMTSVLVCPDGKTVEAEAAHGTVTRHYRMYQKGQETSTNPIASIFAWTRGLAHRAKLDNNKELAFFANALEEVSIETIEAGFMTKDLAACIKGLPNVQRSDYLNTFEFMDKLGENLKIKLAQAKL
# Assay: Inhibition of IDH1 R132C mutant using alpha-ketoglutarate as substrate after 60 mins by resazurin-based fluorimetric analysis
# Conditions: not given
row,IC50 [nM],Structure (SMILES)
1,50,Cc1ccccc1C(C(=O)NC1CCCC1)N(C(=O)Cc1cccs1)c1cccc(F)c1 (stereo not given)
2,40,Cc1ccccc1C(C(=O)NC1CCCCC1)N(C(=O)Cn1c(C)nc2ccccc21)c1cccc(F)c1 (racemic)
3,40,Cc1ccccc1C(C(=O)NC1CCCCC1)N(C(=O)Cn1ccc2ccccc21)c1cccc(F)c1 (racemic)
4,30,Cc1ccccc1C(C(=O)NC1CCCCC1)N(C(=O)Cc1cccs1)c1cccc(F)c1 (racemic)
5,60,Cc1ccccc1C(C(=O)NC1CCCCC1)N(C(=O)Cc1cscn1)c1cccc(F)c1 (racemic)
6,50,Cc1ccccc1C(C(=O)NC1CCCCC1)N(C(=O)Cc1ccncc1)c1cccc(F)c1 (racemic)
7,30,Cc1ccccc1C(C(=O)NC1CCCCC1)N(C(=O)Cc1c[nH]c2ccccc12)c1cccc(F)c1 (racemic)

row,Structure (SMILES),IC50 [nM]
1,Cc1ccccc1C(C(=O)NC1CCCCC1)N(C(=O)Cn1ccnc1C)c1cccc(F)c1 (racemic),160

# Molecular target: T3, Isocitrate dehydrogenase [NADP] cytoplasmic (Homo sapiens, UniProt O75874, R132H)
# T3 sequence (O75874 2-414 R132H limits assumed): as the sequence (O75874 2-414 R132C limits assumed) above, with C131H counted along it
# Assay: Inhibition of IDH1 R132H mutant expressed in human U87 cells assessed as inhibition of 2-hydroxyglutarate production after 48 hrs by LC/MS analysis
# Type: cell-based, U-87MG ATCC
# Conditions: not given
row,IC50 [nM],Structure (SMILES)
1,580,Cc1ccccc1C(C(=O)NC1CCCC1)N(C(=O)Cc1cccs1)c1cccc(F)c1 (stereo not given)
2,240,Cc1ccccc1C(C(=O)NC1CCCCC1)N(C(=O)Cn1c(C)nc2ccccc21)c1cccc(F)c1 (racemic)
3,370,Cc1ccccc1C(C(=O)NC1CCCCC1)N(C(=O)Cn1ccc2ccccc21)c1cccc(F)c1 (racemic)
4,190,Cc1ccccc1C(C(=O)NC1CCCCC1)N(C(=O)Cc1cccs1)c1cccc(F)c1 (racemic)
5,290,Cc1ccccc1C(C(=O)NC1CCCCC1)N(C(=O)Cc1cscn1)c1cccc(F)c1 (racemic)
6,210,Cc1ccccc1C(C(=O)NC1CCCCC1)N(C(=O)Cc1ccncc1)c1cccc(F)c1 (racemic)
7,360,Cc1ccccc1C(C(=O)NC1CCCCC1)N(C(=O)Cc1c[nH]c2ccccc12)c1cccc(F)c1 (racemic)

# Tested on: Mus musculus
# Assay: Inhibition of IDH1 R132H mutant in human U87 cells xenografted in CD1 nude mouse assessed as inhibition of 2-hydroxyglutarate production at 150 mg/kg, ip administered as single dose by LC/MS analysis relative to vehicle-treated control
# Type: functional, U-87MG ATCC
# Conditions: route intraperitoneal
# Summary of the method: (§1)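 Female nude mice bearing U87 R132H tumor xenografts dosed IP at 150 mg/kg in 0.5% MC/0.2% Tween 80, one dose or three BID doses; blood and tumor sampled at several time points; tumor 2-HG quantified by LC/MS/MS against vehicle-dosed animals.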
row,Structure (SMILES),Imax [%]
1,Cc1ccccc1C(C(=O)NC1CCCCC1)N(C(=O)Cn1ccnc1C)c1cccc(F)c1 (racemic),69

# Tested on: not listed separately
# Assay: Fraction unbound in CD1 nude mouse plasma xenografted with human U87 cells expressing IDH1 R132H mutant at 150 mg/kg, ip administered BID for 1 day
# Type: ADME, organism-based, U-87MG ATCC
# Parameters: dose 150 mg/kg, route intraperitoneal
# Conditions: not given
row,Structure (SMILES),fraction unbound at 24 h
1,Cc1ccccc1C(C(=O)NC1CCCCC1)N(C(=O)Cn1ccnc1C)c1cccc(F)c1 (racemic),0.043

# Tested on: not listed separately
# Assay: Growth inhibition of human U87 cells after 72 hrs by CellTiter-Glo assay
# Type: functional, U-87MG ATCC
# Conditions: U-87 MG
# Summary of the method: (§2)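 Cells exposed to compound for 72 h, run within the same experiment as the 2-HG assay; total cellular ATP measured; concentration giving 50% growth inhibition (GI50) determined.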
row,Structure (SMILES),GI50 [µM]
1,Cc1ccccc1C(C(=O)NC1CCCC1)N(C(=O)Cc1cccs1)c1cccc(F)c1 (stereo not given),> 20
2,Cc1ccccc1C(C(=O)NC1CCCCC1)N(C(=O)Cn1ccnc1C)c1cccc(F)c1 (racemic),> 20
3,Cc1ccccc1C(C(=O)NC1CCCCC1)N(C(=O)Cn1c(C)nc2ccccc21)c1cccc(F)c1 (racemic),> 20
4,Cc1ccccc1C(C(=O)NC1CCCCC1)N(C(=O)Cn1ccc2ccccc21)c1cccc(F)c1 (racemic),> 20
5,Cc1ccccc1C(C(=O)NC1CCCCC1)N(C(=O)Cc1cccs1)c1cccc(F)c1 (racemic),> 20
6,Cc1ccccc1C(C(=O)NC1CCCCC1)N(C(=O)Cc1cscn1)c1cccc(F)c1 (racemic),> 20
7,Cc1ccccc1C(C(=O)NC1CCCCC1)N(C(=O)Cc1ccncc1)c1cccc(F)c1 (racemic),> 20
8,Cc1ccccc1C(C(=O)NC1CCCCC1)N(C(=O)Cc1c[nH]c2ccccc12)c1cccc(F)c1 (racemic),> 20

# Tested on: not listed separately
# Assay: AUC (0 to 24 hrs) in mouse at 50 mg/kg, ip
# Type: ADME, organism-based
# Parameters: time < 24 hr, dose 50 mg/kg, route intraperitoneal
# Conditions: plasma
# Summary of the method: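 Mouse given a single IP dose of 50 mg/kg; plasma exposure expressed as AUC0−24h.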
row,Structure (SMILES),AUC(0-t) at 24 h [ng·h/mL]
1,Cc1ccccc1C(C(=O)NC1CCCCC1)N(C(=O)Cn1ccnc1C)c1cccc(F)c1 (racemic),20800

# Tested on: Isocitrate dehydrogenase [NADP] cytoplasmic (Homo sapiens), O75874 [R132H]
# Sequence (O75874 whole entry R132H): as the sequence (O75874 whole entry) above, with R132H counted along it
# Assay: Reversible inhibition of IDH1 R132H mutant using alpha-ketoglutarate as substrate by stopped-flow spectrophotometric analysis
# Conditions: not given
row,inhibition,Structure (SMILES)
1,Active,Cc1ccccc1C(C(=O)NC1CCCC1)N(C(=O)Cc1cccs1)c1cccc(F)c1 (stereo not given)

# Tested on: HT-1080
# Assay: Growth inhibition of human HT1080 cells after 72 hrs by CellTiter-Glo assay
# Type: functional
# Conditions: HT-1080, 72 h
# Summary of the method: as §2
row,GI50 [µM],Structure (SMILES)
1,> 20,Cc1ccccc1C(C(=O)NC1CCCC1)N(C(=O)Cc1cccs1)c1cccc(F)c1 (stereo not given)
2,> 20,Cc1ccccc1C(C(=O)NC1CCCCC1)N(C(=O)Cn1c(C)nc2ccccc21)c1cccc(F)c1 (racemic)
3,> 20,Cc1ccccc1C(C(=O)NC1CCCCC1)N(C(=O)Cn1ccc2ccccc21)c1cccc(F)c1 (racemic)
4,> 20,Cc1ccccc1C(C(=O)NC1CCCCC1)N(C(=O)Cc1cccs1)c1cccc(F)c1 (racemic)
5,> 20,Cc1ccccc1C(C(=O)NC1CCCCC1)N(C(=O)Cc1cscn1)c1cccc(F)c1 (racemic)
6,> 20,Cc1ccccc1C(C(=O)NC1CCCCC1)N(C(=O)Cc1ccncc1)c1cccc(F)c1 (racemic)
7,> 3,Cc1ccccc1C(C(=O)NC1CCCCC1)N(C(=O)Cc1c[nH]c2ccccc12)c1cccc(F)c1 (racemic)

row,Structure (SMILES),GI50 [µM]
1,Cc1ccccc1C(C(=O)NC1CCCCC1)N(C(=O)Cn1ccnc1C)c1cccc(F)c1 (racemic),> 20

# Molecular target: T3, Isocitrate dehydrogenase [NADP] cytoplasmic
# Assay: Inhibition of IDH1 R132H mutant using alpha-ketoglutarate as substrate after 60 mins by resazurin-based fluorimetric analysis
# Conditions: not given
row,IC50 [nM],Structure (SMILES)
1,90,Cc1ccccc1C(C(=O)NC1CCCC1)N(C(=O)Cc1cccs1)c1cccc(F)c1 (stereo not given)
2,80,O=C(NC1CCCCC1)C(c1ccccc1)N(C(=O)Cc1cccs1)c1cccc(F)c1 (stereo not given)
3,80,Cc1ccccc1C(C(=O)NC1CCCCC1)N(C(=O)Cn1c(C)nc2ccccc21)c1cccc(F)c1 (racemic)
4,70,Cc1ccccc1C(C(=O)NC1CCCCC1)N(C(=O)Cn1ccc2ccccc21)c1cccc(F)c1 (racemic)
5,50,Cc1ccccc1C(C(=O)NC1CCCCC1)N(C(=O)Cc1cccs1)c1cccc(F)c1 (racemic)
6,100,Cc1ccccc1C(C(=O)NC1CCCCC1)N(C(=O)Cc1cscn1)c1cccc(F)c1 (racemic)
7,50,Cc1ccccc1C(C(=O)NC1CCCCC1)N(C(=O)Cc1ccncc1)c1cccc(F)c1 (racemic)
8,60,Cc1ccccc1C(C(=O)NC1CCCCC1)N(C(=O)Cc1c[nH]c2ccccc12)c1cccc(F)c1 (racemic)

row,Structure (SMILES),IC50 [nM]
1,Cc1ccccc1C(C(=O)NC1CCCCC1)N(C(=O)Cn1ccnc1C)c1cccc(F)c1 (racemic),70

# Tested on: not listed separately
# Assay: Hepatic extraction ratio in rat liver microsomes
# Type: ADME, Microsome
# Conditions: read-out: ERH
# Summary of the method: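 Compound incubated with rat liver microsomes in vitro. Turnover in the incubation was used to estimate the hepatic extraction ratio. Human microsomes were run alongside.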
row,Structure (SMILES),hepatic extraction ratio
1,Cc1ccccc1C(C(=O)NC1CCCCC1)N(C(=O)Cn1ccnc1C)c1cccc(F)c1 (racemic),0.85

# Tested on: not listed separately
# Assay: Plasma protein binding in mouse by equilibrium dialysis method
# Type: ADME, cell-free
# Conditions: read-out: PPB (converted)
# Summary of the method: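 Mouse plasma protein binding measured by equilibrium dialysis.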
row,Structure (SMILES),fraction unbound
1,Cc1ccccc1C(C(=O)NC1CCCCC1)N(C(=O)Cn1ccnc1C)c1cccc(F)c1 (racemic),0.043

# Molecular target: T2, Isocitrate dehydrogenase [NADP] cytoplasmic
# Assay: Inhibition of IDH1 R132C mutant endogenously expressing human HT1080 cells assessed as inhibition of 2-hydroxyglutarate production after 48 hrs by LC/MS analysis
# Conditions: not given
row,IC50 [nM],Structure (SMILES)
1,390,Cc1ccccc1C(C(=O)NC1CCCC1)N(C(=O)Cc1cccs1)c1cccc(F)c1 (stereo not given)
2,110,Cc1ccccc1C(C(=O)NC1CCCCC1)N(C(=O)Cn1c(C)nc2ccccc21)c1cccc(F)c1 (racemic)
3,170,Cc1ccccc1C(C(=O)NC1CCCCC1)N(C(=O)Cn1ccc2ccccc21)c1cccc(F)c1 (racemic)
4,150,Cc1ccccc1C(C(=O)NC1CCCCC1)N(C(=O)Cc1cccs1)c1cccc(F)c1 (racemic)
5,220,Cc1ccccc1C(C(=O)NC1CCCCC1)N(C(=O)Cc1cscn1)c1cccc(F)c1 (racemic)
6,260,Cc1ccccc1C(C(=O)NC1CCCCC1)N(C(=O)Cc1ccncc1)c1cccc(F)c1 (racemic)
7,90,Cc1ccccc1C(C(=O)NC1CCCCC1)N(C(=O)Cc1c[nH]c2ccccc12)c1cccc(F)c1 (racemic)

row,Structure (SMILES),IC50 [nM]
1,Cc1ccccc1C(C(=O)NC1CCCCC1)N(C(=O)Cn1ccnc1C)c1cccc(F)c1 (racemic),480

# Tested on: Mus musculus
# Assay: Inhibition of IDH1 R132H mutant in human U87 cells xenografted in CD1 nude mouse assessed as inhibition of 2-hydroxyglutarate production at 150 mg/kg, ip administered BID by LC/MS analysis relative to vehicle-treated control
# Type: functional, U-87MG ATCC
# Conditions: route intraperitoneal
# Summary of the method: as §1
row,Structure (SMILES),Imax [%]
1,Cc1ccccc1C(C(=O)NC1CCCCC1)N(C(=O)Cn1ccnc1C)c1cccc(F)c1 (racemic),89.4

# Tested on: Isocitrate dehydrogenase [NADP] cytoplasmic (Homo sapiens), O75874 [R132H]
# Assay: Uncompetitive inhibition of IDH1 R132H mutant using NADPH as substrate by stopped-flow spectrophotometric analysis
# Conditions: not given
row,inhibition,Structure (SMILES)
1,Active,Cc1ccccc1C(C(=O)NC1CCCC1)N(C(=O)Cc1cccs1)c1cccc(F)c1 (stereo not given)

# Tested on: Isocitrate dehydrogenase [NADP] cytoplasmic (Homo sapiens), O75874 [R132H]
# Assay: Competitive inhibition of IDH1 R132H mutant using alpha-ketoglutarate as substrate by stopped-flow spectrophotometric analysis
# Conditions: not given
row,inhibition,Structure (SMILES)
1,Active,Cc1ccccc1C(C(=O)NC1CCCC1)N(C(=O)Cc1cccs1)c1cccc(F)c1 (stereo not given)
